Screens (PubChem BioAssay)
SENP1 inh – inhibitors of human SENP1 SUMO protease catalytic domain; recombinant SENP1 catalytic domain, CyPet-SUMO1-YPet FRET cleavage; hit rate 0.21% among 360,000; AID 624204; inhibition, % at 10 µM;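 active = inhibition at least 30% at 10 µM, raw YFP signal under a set limit, fluorescence ratio 0.5 to 1.5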
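System: Recombinant human SENP1 catalytic domain, His6-tagged | Incubation: Enzyme reaction for 50 min at room temperature, dark | Medium: Tris pH 8 with BME, BSA, NP40 and catalase | Also added: 25 nM SUMO1 FRET substrate | Compound: 10 µM single point, 0.5% DMSO | Measured by: FRET fluorescence in CFP and YFP emission channels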
SENP8 block-1 – inhibitors of human SENP8 protease; Q96LD8; recombinant SENP8, Nedd8 substrate fluorescence; inhibition, % at 20 µM; hit rate 0.64% among 360,000; in the data active = inhibition mostly above about 40%, no sharp cut-off; inactive = mostly below about 27%
SENP7 inh – inhibitors of human SENP7 protease; Q9BQF6; recombinant SENP7, Z-RLRGG-aminoluciferin luminescence, 40 min; inhibition, % at 5 µM; hit rate 1.5% among 330,000;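 active = inhibition above about 50% at the single test dose, limit read from the data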
Target sequence (Q9BQF6 706-1050 limits assumed): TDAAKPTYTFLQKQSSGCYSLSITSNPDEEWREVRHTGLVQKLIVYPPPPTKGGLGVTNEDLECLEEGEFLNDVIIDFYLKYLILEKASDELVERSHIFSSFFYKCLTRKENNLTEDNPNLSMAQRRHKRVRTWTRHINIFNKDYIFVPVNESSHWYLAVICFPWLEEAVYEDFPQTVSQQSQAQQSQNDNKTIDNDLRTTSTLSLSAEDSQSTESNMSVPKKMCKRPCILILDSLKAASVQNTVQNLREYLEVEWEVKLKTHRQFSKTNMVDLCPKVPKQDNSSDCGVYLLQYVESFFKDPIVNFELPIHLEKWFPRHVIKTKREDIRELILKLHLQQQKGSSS
SENP8 block-2 – inhibitors of human SENP8 protease. Q96LD8. purified SENP8, Z-RLRGG-aminoluciferin cleavage, luminescence. inhibition, % at 10 µM. hit rate 1.2% among 330,000; in the data active = inhibition above about 50%
SENP6 block – inhibitors of human SENP6 protease; Q9GZR1; Recombinant SENP6 catalytic domain, aminoluciferin luminescence; inhibition, % at 10 µM; hit rate 1.8% among 330,000;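 active = inhibition above about 50% at the single tested dose, limit read from the data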
SENP8 conf – human SENP8 inhibition, confirmed; inhibition, % at 12.5 µM; Recombinant SENP8, Z-RLRGG-aminoluciferin luminescence, 60 min; AID 488912; hit rate 40% among 6,200; shares compounds with SENP7 inh;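 active = mean inhibition across replicates above about 50%, limit read from the data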
SENP6 confirm – human SENP6 inhibition, confirmed; inhibition, % at 12.5 µM; shares compounds with SENP7 inh; recombinant SENP6, Z-RLRGG-aminoluciferin luminescence; hit rate 58% among 6,200
SENP7 conf – confirmation of human SENP7 protease inhibitors. recombinant SENP7, Z-RLRGG-aminoluciferin luminescence, 40 min. shares compounds with SENP7 inh. inhibition, % at 12.5 µM. hit rate 69% among 6,200
Casp3 select – inhibits human caspase-3 in SENP selectivity test. shares compounds with SENP7 inh. purified caspase-3, Z-DEVD-aminoluciferin luminescence, 60 min. inhibition, % at 12.5 µM. hit rate 60% among 6,200. AID 488918;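 active = mean inhibition above about 50%, limit read from the data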
Luc interf – interferes with luciferase luminescence in SENP counter-screen; shares compounds with SENP7 inh; Pre-incubated SENP8/Z-RLRGG-aminoluciferin, luciferase luminescence interference; inhibition, % at 12.5 µM; hit rate 39% among 6,200;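 active = mean inhibition above about 50% when retested at one dose, limit read from the data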
A number is an active result; - = inactive; . = no result given. Only some compounds are listed: those with a hit (about 2.5% of all), similar ones and a draw of the others.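 Rule for the calls, unless noted: active = mean inhibition above about 50% in the one-dose retest (limit read from the data); inactive = the rest.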

SMILES	SENP1 inh	SENP8 block-1	SENP7 inh	SENP8 block-2	SENP6 block	SENP8 conf	SENP6 confirm	SENP7 conf	Casp3 select	Luc interf
O=c1c(-c2ccc(F)cc2)coc2c3c(ccc12)OCCO3	-	-	76.0	-	-	-	-	-	-	-
Nc1ccc2oc(-c3cccc4ccccc34)nc2c1	-	-	-	-	-	.	.	.	.	.
Nc1sc(Cc2ccccc2)cc1C(=O)c1c(-c2ccccc2)[nH]c2ccccc12	-	-	.	.	.	.	.	.	.	.
CC(=O)Nc1ccc(-c2csc(Nc3ccccn3)n2)cc1	-	-	73	75	87	74	79	96	60	86
CC(=O)c1cnc2cc(-c3ccc(C)cc3)nn2c1C	-	-	-	-	67	50	-	72	66	-
CCOc1ccc2nc(NC(=O)Nc3cccs3)sc2c1	-	-	-	57	68	51	61	82	-	-
C[C@H](CO)N1C[C@H](C)[C@@H](CN(C)S(=O)(=O)c2cn(C)cn2)Oc2ccc(NC(=O)Cc3ccccc3)cc2C1=O	-	-	-	-	-	.	.	.	.	.
COc1ccc(/C=N/OCC(=O)Nc2nc3ccccc3s2)cc1	-	-	54	53	78	-	-	-	-	-
COC(=O)c1sc2nc3c(cc2c1N)CCCC3	-	-	74.9	56.7	-	-	72.1	91.3	76.2	50.9
COc1cccc(/C=N/NC(=O)N/N=C/c2cccc(OC)c2O)c1O	-	-	-	50	-	-	-	65	61	-
COc1cc(SC)ccc1C(=O)Nc1ccc2c(c1)CCC2	-	-	72.7	66.5	69.2	-	74.6	90.5	54.2	-
CCOc1ccc(/C=C2\SC(=S)NC2=O)cc1OC	-	-	-	-	-	.	.	.	.	.
Cc1ccc(Nc2nc(-c3cccs3)cs2)nc1	-	-	-	91	93	-	98	102	85	68
COc1ccccc1NC(=S)N(CCCN1CCOCC1)Cc1cccs1	-	-	-	-	-	.	.	.	.	.
Cc1cc(NCc2ccccn2)nc2ccccc12	-	-	-	-	-	.	.	.	.	.
CCc1nc2nc(C)c(NS(=O)(=O)c3ccc(Cl)s3)c(=O)n2[nH]1	-	-	-	-	-	.	.	.	.	.
COc1ccc(Cn2c(-c3ccco3)nc3oc4cc(OC)ccc4c(=O)c3c2=O)cc1	-	-	-	-	50	-	-	-	-	-
COc1cc([N+](=O)[O-])cc(/C=N/NC(=O)c2cccnc2)c1O	-	-	-	-	-	.	.	.	.	.
CCNC(=O)C1(C)CCCN(Cc2ccccc2-c2ccccc2)C1 (stereo not drawn)	-	-	.	.	.	.	.	.	.	.
C/C(=N\NC(=O)CNc1cccc2ccccc12)c1ccccc1	-	-	-	54	73	-	-	-	-	-
Cc1ccc(OCc2nc(-c3ccccc3)no2)cc1	-	-	-	-	56	-	-	65	-	-
CCN(C[C@H]1N[C@@](CC)(C(=O)OC)[C@H]2C(=O)N(Cc3ccccc3)C(=O)[C@@H]12)C(=O)COc1ccccc1	-	-	-	-	-	.	.	.	.	.
CCN(CC)S(=O)(=O)c1ccc2c(c1)nc(CCC(=O)Nc1ccccc1Cc1ccccc1)n2CC	-	-	-	-	-	.	.	.	.	.
N#Cc1ccc(CSc2ccccn2)c(Cl)c1	-	-	-	-	-	.	.	.	.	.
CC1CCCCN1C(=O)CN1C(=O)c2ccccc2S1(=O)=O (stereo not drawn)	-	-	-	-	-	.	.	.	.	.
O=C(CSC(=S)N1CCCCC1)c1ccccc1	-	-	73.9	62.8	73.9	-	62.9	90.1	73.4	66.7
Clc1ccc(/C=N/NC(=Nc2ccccc2)c2ccccn2)c(Cl)c1	-	-	-	-	-	.	.	.	.	.
